Usually EC50 stands for the concentration that produces a half-maximal response. Read a low EC50 as higher potency in that assay. What is called solubility is the concentration that dissolves in the medium under given conditions. A low value points to little dissolved substance. Broadly, the CC50 is the concentration at which the toxic effect on the cells reaches its halfway point. High values mean better tolerance by the cells, low ones harm at low concentration. The IC50 is the point on the concentration scale where inhibition reaches its midpoint. A lower IC50 goes with greater potency.

The test system of series [1] is Human immunodeficiency virus 1. As to the kind of experiment: Antiviral activity against HIV-1 X4 expressing wild-type reverse transcriptase infected in human CD4+ T cells for 3 days by FACS analysis. The note with it: Human immunodeficiency virus 1, X4, T-cell, 72 h. It counts as functional, organism-based. The method, boiled down: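 Single-round infectivity assay using HIV strains carrying wild-type RT (WT X4); EC50 determined.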
A general note: A flow cytometer gives signals particle by particle.

Series [2] deals with Human immunodeficiency virus 1. As to the kind of experiment: Antiviral activity against HIV-1 X4 expressing reverse transcriptase K101P mutant infected in human CD4+ T cells for 3 days by FACS analysis. It counts as functional, organism-based. As to conditions: Human immunodeficiency virus 1, T-cell, 72 h. The method, boiled down: (§1)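 Single-round infectivity assay against HIV strains whose RT carries the K101P, K103N or Y181C mutation, alongside a WT X4 strain; EC50 determined.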

Series [3] deals with Human immunodeficiency virus 1. As to the kind of experiment: Antiviral activity against HIV-1 X4 expressing reverse transcriptase K103N mutant infected in human CD4+ T cells for 3 days by FACS analysis. It is filed as functional, organism-based. The note with it: Human immunodeficiency virus 1, T-cell, 72 h. The procedure, abridged: as §1
The test system of series [4] is Human immunodeficiency virus 1. As to the kind of experiment: Antiviral activity against HIV-1 X4 expressing reverse transcriptase Y181C mutant infected in human CD4+ T cells for 3 days by FACS analysis. It is filed as functional, organism-based. The note with it: Human immunodeficiency virus 1, T-cell, 72 h. The method, boiled down:
as §1

Series [5] in a line: Aqueous solubility of compound. It is filed as physicochemical.
Series [6] in a line: Cytotoxicity against human CD4-positive T cells. It counts as cell-based, T-cell.
The target in series [7] is Human immunodeficiency virus type 1 reverse transcriptase (Human immunodeficiency virus 1, UniProt Q72547). As to the kind of experiment: Inhibition of wild-type HIV-1 reverse transcriptase by fluorescence assay. The method, boiled down: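 Reverse transcription inhibition by wild-type RT enzyme, read by PicoGreen fluorescence; IC50 in nM.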
Series [8] addresses Human immunodeficiency virus type 1 reverse transcriptase (Human immunodeficiency virus 1, UniProt Q72547, K101P). As to the kind of experiment: Inhibition of HIV-1 reverse transcriptase K101P mutant by fluorescence assay. The method, boiled down:
(§2)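 PicoGreen fluorescence read-out of reverse transcription, run with both RT(WT) and RT(K101P) enzymes; IC50 determined for each enzyme. The fold-change is IC50 for RT(K101P) over IC50 for RT(WT).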

The subject of series [9] is Human immunodeficiency virus 1. As to the kind of experiment: Selectivity index, ratio of IC50 for HIV-1 reverse transcriptase K101P mutant to IC50 for wild-type HIV-1 reverse transcriptase. The method, boiled down: as §2
In series [10] the test system is Human immunodeficiency virus 1. As to the kind of experiment: Antiviral activity against HIV-1 NL4-3 expressing reverse transcriptase E138K mutant infected in MT-2 cells by MTT assay. It counts as functional, organism-based. The note with it: Human immunodeficiency virus 1, NL4-3, MT2. In general terms: Tetrazolium dyes change colour on reduction, which living cells bring about.

The test system of series [11] is Human immunodeficiency virus 1. As to the kind of experiment: Antiviral activity against HIV-1 NL4-3 expressing reverse transcriptase E138K/M184V mutant infected in MT-2 cells by MTT assay. The note with it: Human immunodeficiency virus 1, NL4-3, MT2. It counts as functional, organism-based.

Molecules are shown by their SMILES. Converted amounts (≈) assume the structure as drawn.

For `N#C/C=C/c1cc(F)cc(Oc2ccc(F)cc2OCCn2ccc(=O)[nH]c2=O)c1`, the EC50 in series [1] was 2 nM; in series [2] it was 2 nM; in series [3], 89 nM; in series [4] it was 8 nM. Further, the concentration in solution in series [5] (solubility) came to 10.8 µg/mL (≈ 26.3 µM). Besides, the CC50 in series [6] stood at 45000 nM. For the same molecule, the IC50 in series [7] came to 2.7 nM; in [8], 2.2 nM. Besides, the Ratio IC50 in series [9] worked out at 0.8.
`N#Cc1cc2c(Oc3ccccc3OCCn3ccc(=O)[nH]c3=O)cccn2c1`: the EC50 in series [1] worked out at 1 nM; in series [2], 1 nM; in series [3], 3 nM; in [4], 2 nM; in series [10], 0.9 nM; in series [11], 0.75 nM. In series [6], this molecule had a CC50 of over 100000 nM. Further, the results for the IC50 in series [7] and in [8] were 1.06 nM and 1.9 nM, respectively. Besides, the Ratio IC50 in series [9] was found to be 1.8.
`Cc1cc(/C=C/C#N)cc(C)c1Nc1ccnc(Nc2ccc(C#N)cc2)n1` [RILPIVIRINE]: the EC50 in series [1] came out at 13 nM; in [2], 1140 nM; in series [3], 13 nM; in [4], 51 nM. Moreover, in series [5], the solubility is under 0.1 µg/mL. Besides, half-maximal inhibition in series [8] (IC50) was put at 1000 nM.
On to `N#C/C=C/c1cc(Cl)cc(Oc2ccccc2OCCn2ccc(=O)[nH]c2=O)c1`, for which the EC50 in series [1] amounted to 5 nM; in [2], 8 nM; in series [3], 50 nM; in series [4], 23 nM; in series [10], 2.8 nM; in series [11], 2.2 nM. In [6], this molecule gave a CC50 of 18000 nM. In addition, the IC50 in [7] came to 3.3 nM; in [8] it was 2.1 nM. The Ratio IC50 in series [9] was found to be 0.6.
In the case of `O=C1Nc2ccc(Cl)cc2[C@@](C#CC2CC2)(C(F)(F)F)O1` [EFAVIRENZ], the EC50 in [2] stood at 870 nM; in series [3] it was 836 nM; in [4] it was 41 nM.

Values taken from ChEMBL document CHEMBL3739311 (ACS Med Chem Lett, 2015).
